PRMT1 FP inh: PRMT1 methyltransferase inhibitors, primary screen, biochemical, fluorescence polarization; Protein arginine N-methyltransferase 1 (Homo sapiens), Q99873; recombinant PRMT1, activity-based probe fluorescence polarization; inhibition, % at 2.79 µM; 370,000 compounds, 1.3% hits; AID 652257, 2013;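 active = inhibition above about 21% made by adding two undisclosed values, limit read from the data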
HTRA1 inh: HTRA1 serine protease inhibitors, primary screen, biochemical, fluorescence polarization, HTS; recombinant HTRA1, FP-rhodamine activity-based probe; inhibition, % at 5.96 µM; 340,000 compounds, 0.5% hits; in the data active = inhibition above about 36%
Target sequence (Q92743 whole entry, looked up): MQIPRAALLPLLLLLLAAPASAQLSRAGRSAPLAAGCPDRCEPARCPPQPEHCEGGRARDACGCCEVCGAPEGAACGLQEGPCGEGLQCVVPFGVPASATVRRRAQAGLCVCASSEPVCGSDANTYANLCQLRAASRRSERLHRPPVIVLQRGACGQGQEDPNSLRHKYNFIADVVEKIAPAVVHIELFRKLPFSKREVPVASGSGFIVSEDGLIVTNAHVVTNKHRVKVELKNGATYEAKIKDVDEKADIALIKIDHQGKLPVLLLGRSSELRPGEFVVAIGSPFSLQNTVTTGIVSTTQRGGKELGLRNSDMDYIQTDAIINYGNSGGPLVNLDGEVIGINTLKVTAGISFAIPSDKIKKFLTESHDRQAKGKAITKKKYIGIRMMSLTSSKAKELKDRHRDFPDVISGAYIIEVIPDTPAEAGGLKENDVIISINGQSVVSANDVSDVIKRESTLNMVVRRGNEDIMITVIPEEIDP
ABHD4 inh: ABHD4 inhibitors, primary screen, biochemical, fluorescence polarization, mouse. purified mABHD4, FP-Rh probe fluorescence polarization. inhibition, % at 8.92 µM. 370,000 compounds, 0.54% hits. AID 720543, 2013;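 active = inhibition exceeding the mean over every tested compound plus 3 SD, cut at about 30% in these data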
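Test system: mABHD4 protein | Buffer or medium: HEPES pH 7.0 buffer, 150 mM NaCl, 0.01% Pluronic F-127 | Probe or stimulus: FP-Rh fluorescent activity-based probe, added after compound pre-incubation | Timing: Pre-incubation 45 min, probe exposure 60 min, at 25 °C | Technique: Fluorescence polarization, excitation 525 nm, emission 598 nm, BODIPY TMR filters | Repeats: Single well per compound (singlicate)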
TCR-CD3 inh: inhibitors of human TCR-CD3 interaction, primary screen, biochemical, fluorescence, TAMRA-labeled TCR probe. T-cell receptor (TCR). inhibition, % at 9.4 µM. 360,000 compounds, 0.37% hits. AID 651800, 2012; in the data active = inhibition above about 19%;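 note: recombinant mutant TCR 2C K166C tagged with TAMRA read by polarization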
SIAE primary: human SIAE inhibitors, primary screen, biochemical, fluorescence polarization, FP-Rh probe, 1536-well HTS. Sialate O-acetylesterase (Homo sapiens), Q9HAT2. SIAE FP-Rh probe binding. inhibition, % at 9.66 µM. 370,000 compounds, 0.69% hits;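 active = inhibition above a cutoff: mean of compounds within the control limits plus 3 SD of those, cut at about 17% in these data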
mABHD4 conf: ABHD4 inhibitors, retest, confirmation, biochemical, fluorescence polarization, mouse. shares compounds with ABHD4 inh. purified mABHD4, FP-Rh probe fluorescence polarization. inhibition, % at 8.92 µM. 1,800 compounds, 55% hits;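 active = mean inhibition across replicates above the hit cutoff set in the primary screen, cut at about 30% in these data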
SIAE inh conf: human SIAE inhibitors, retest, confirmation, biochemical, fluorescence polarization, FP-Rh probe, triplicate | shares compounds with SIAE primary | SIAE FP-Rh activity-based probe | inhibition, % at 9.66 µM | 2,300 compounds, 13% hits;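 active = mean inhibition of the replicates above the hit cutoff set in the primary screen, cut at about 17% in these data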;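 note: inhibitors lower polarization as more probe stays unbound to SIAE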
Large screens that a line does not name were inactive (follow-up assays come after a bar, where shown). Compounds with a hit are over-represented: about 2.5% of the library has one in this group of screens.

CN(C)C(CNC(=O)Cc1c(Cl)cccc1Cl)c1ccccc1 (stereo not drawn)	SIAE primary 17.3 | SIAE inh conf inactive
CNC(=O)Oc1cccc(-c2cn3cc(OC(=O)NC)ccc3n2)c1	ABHD4 inh 40.4, SIAE primary 17.1 | mABHD4 conf inactive | SIAE inh conf inactive
COc1ccc2nc(-c3ccc(CN4CCC(n5c(=O)[nH]c6cc(Cl)ccc65)CC4)cc3)c(-c3ccccc3)nc2c1	none (no result: HTRA1 inh)
CC1=NN(c2ccccc2)C(=O)C1/C=C1/C(=O)NC(=O)N(c2cc(C)cc(C)c2)C1=O (stereo not drawn)	SIAE primary 74.6 | SIAE inh conf inactive
O=c1[nH]c(=S)n(-c2ccc(Br)cc2)c(O)c1C=Nc1ccc(N2CCOCC2)cc1	none
C[C@@H]1CNCCN1c1ccc(N2CC[C@@H](O)C2)c(C#N)c1	none (no result: HTRA1 inh)
O=[N+]([O-])c1ccc(C(c2ccc([N+](=O)[O-])cc2)c2ccc([N+](=O)[O-])cc2)cc1	none
NC(=O)Nc1ccc(C(=O)OCC(=O)Nc2ccc(Cl)cc2C(=O)c2ccccc2)cc1	none
Cc1cccc(C)c1-n1nnnc1C(C1CC1)N1CCC2(CC1)C(=O)NCN2c1ccccc1 (stereo not drawn)	none (no result: HTRA1 inh)
CCn1c(O)c(/C=N/NC(=O)c2ccncc2)c(=O)[nH]c1=S	none
N#CC1=C(N)Oc2c(c(=O)oc3ccccc23)C1c1ccc([N+](=O)[O-])o1 (stereo not drawn)	SIAE primary 21.8 | SIAE inh conf inactive
C/C(=N\N1CCCCCC1)c1c(O)n(-c2ccccc2)c(=O)[nH]c1=O	SIAE primary 49.5 | SIAE inh conf inactive
NP(=O)(OCCCc1ccccc1)Oc1ccc(Cl)cc1 (stereo not drawn)	SIAE primary 48.5 | SIAE inh conf 45.7
C=CC[C@@H](CC/C=C/C=C/CC/C=C\[C@@H]1CSC([C@@H]2C[C@@H]2C)=N1)OC	none (no result: PRMT1 FP inh, ABHD4 inh, TCR-CD3 inh, SIAE primary)
O=c1[nH]c(=O)n(CCC2=CCCCC2)c(O)c1/C=N/N1CCOCC1	none
O=c1[nH]c(O)c(N=Nc2ccc3c(c2)OCCO3)c(=O)[nH]1	SIAE primary 17.5 | SIAE inh conf inactive
Cn1cc(C=C2C(=O)NC(=O)NC2=O)c2ccccc21	SIAE primary 47.3 | SIAE inh conf inactive
Cc1ccc(-c2cc(-c3ccc(C)cc3)[n+](C)o2)cc1	SIAE primary 18.1 | SIAE inh conf inactive
c1ccc2[nH]c(CCN3CCCCC3)nc2c1	none
CC(C)CCOP(N)(=O)Oc1ccccc1Cl (stereo not drawn)	SIAE primary 38.8 | SIAE inh conf 29.5
NP(=O)(OCCCc1ccccc1)Oc1ccccc1Cl (stereo not drawn)	SIAE primary 56.5 | SIAE inh conf 54.0
CCOC(=O)N(c1ccccc1)P1(=S)OCCO1	none
COc1ccccc1CN1CCN(C(=O)COc2ccc3ccccc3c2)CC1	none
NP(=O)(OCCCc1ccccc1)c1ccccc1 (stereo not drawn)	none
COc1ccc(CN2CCCC(C(=O)c3ccc(Cl)cc3)C2)c(OC)c1 (stereo not drawn)	SIAE primary 17.6 | SIAE inh conf inactive
CNC(=O)O/N=C/c1nn(C(=O)C(C)(C)C)cc1Br	SIAE primary 17.3 | SIAE inh conf inactive
COCCNC(=O)c1c(N)n(Cc2ccco2)c2nc3ccccc3nc12	none
CCS(=O)(=O)CCSP(=O)(OC)OC	SIAE primary 34.4 | SIAE inh conf 48.9
O=C(c1ccc2c(c1)N(Cc1ccc(F)cc1)CCS2)N1CCC2(CC1)OCCO2	SIAE primary 17.8 | SIAE inh conf inactive
O=c1cc(C(F)(F)F)c2cc3c4c(c2o1)CCCN4CCC3	PRMT1 FP inh 101.4, SIAE primary 17.9 | SIAE inh conf inactive
COc1ccc2c(c1O)C13CCN(C)C(C2)C1CCC(=O)C3 (stereo not drawn)	none (no result: HTRA1 inh)
O=C(c1cc(Cl)cc(Cl)c1)N1Cc2ccccc2-n2nncc2C1	none
O=C(NCCN1CCC2(CC1)C(=O)NCN2c1ccccc1)c1cccnc1Cl	none (no result: HTRA1 inh)
C=CCn1c(O)c(C(CC)=Nc2ccc3c(c2)CCC3)c(=O)[nH]c1=O	none
COc1ccc(CN2CCCC(C(=O)c3cccc(Cl)c3)C2)cc1 (stereo not drawn)	none
CCOC(=O)[C@]12Cc3cc(OC)ccc3[C@H]1N(C(C)C)C(=O)c1cc(OC)ccc12	none (no result: HTRA1 inh)
CN1/C(=C\C=C2C(=O)NC(=S)NC2=O)C(C)(C)c2ccccc21	SIAE primary 59.8 | SIAE inh conf 153.3
CN(C(=O)Cc1ccc2c(c1)OCO2)C1CCCN(Cc2ccccc2F)C1 (stereo not drawn)	SIAE primary 22.8 | SIAE inh conf inactive
COc1cc2c(cc1OC)-c1c(OC)c(OC)cc3c1[C@H](C2)[N+](C)(C)CC3	SIAE primary 18.4 | SIAE inh conf inactive

From PubChem
